Results reported in PMC2875079 (Journal of medicinal chemistry, 2010).
Blank lines part the entries; values can stand above or below the molecule they belong to.

Key:
[1] = test system: SphKs; conditions: cited from earlier work
[2] = in water and DMSO; cited from earlier work
[3] = test system: SphK1; conditions: read-out: KM of SphK1 for sphingosine; cited from earlier work
[4] = test system: SphK2; conditions: read-out: KM of SphK2 for sphingosine; cited from earlier work
[5] = target: Human SphK1 (Homo sapiens, UniProt Q9NYA1); assay: Sphingosine kinase assay, recombinant SphK1; type: biochemical; conditions: for Inhibition of SphK1: at concentrations up to 100 μM
[6] = target: T1, mouse SphK2 (Mus musculus, UniProt Q9JIA7); assay: Sphingosine kinase assay, recombinant SphK2; type: biochemical; conditions: for Inhibition of SphK2: at concentrations up to 100 μM
T1 sequence (Q9JIA7 1-617): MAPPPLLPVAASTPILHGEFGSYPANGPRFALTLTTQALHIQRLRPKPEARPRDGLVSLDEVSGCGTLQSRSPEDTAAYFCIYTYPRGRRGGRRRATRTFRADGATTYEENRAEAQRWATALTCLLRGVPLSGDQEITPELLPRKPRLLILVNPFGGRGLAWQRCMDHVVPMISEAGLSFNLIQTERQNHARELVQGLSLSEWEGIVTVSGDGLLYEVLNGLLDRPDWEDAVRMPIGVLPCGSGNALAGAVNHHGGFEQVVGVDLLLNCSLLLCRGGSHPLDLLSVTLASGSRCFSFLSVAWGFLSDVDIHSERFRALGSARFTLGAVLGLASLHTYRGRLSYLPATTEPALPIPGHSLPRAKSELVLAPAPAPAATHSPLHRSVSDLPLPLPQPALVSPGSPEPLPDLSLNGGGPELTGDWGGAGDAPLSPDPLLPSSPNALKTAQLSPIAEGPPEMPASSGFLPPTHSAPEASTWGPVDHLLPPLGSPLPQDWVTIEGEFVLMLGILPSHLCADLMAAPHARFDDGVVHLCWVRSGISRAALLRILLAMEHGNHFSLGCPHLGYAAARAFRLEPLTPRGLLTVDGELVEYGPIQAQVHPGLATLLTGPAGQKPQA

[7] = test system: vascular smooth muscle cells; assay: Intracellular S1P concentration by LC/MS in serum-stimulated smooth muscle cells; type: cell-based, rat; conditions: pre-treated 30 min, then 10% serum; Figure 3C
Summary of the method: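 Rat aortic smooth muscle cells were pre-treated with test compound for 30 min, then given 10% FBS for 12 h. Cells were washed in PBS and scraped into ice-cold MeOH, then extracted with CHCl3/0.1 M HCl containing 50 pmol C17 S1P internal standard. The organic phase was acetylated (acetic anhydride/pyridine). Analysis used C8 LC with […] ESI-MS/MS (BisAcS1P 462/402), quantified against calibration curves. N=2 biological replicates; mean ± st dev.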

[8] = test system: vascular smooth muscle cells; assay: Smooth muscle cell proliferation, BrdU incorporation; type: cell-based, rat; conditions: pre-treated 30 min, 10% serum 24 hours, Figure 3D
Summary of the method: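 Rat aortic vascular smooth muscle cells were pre-treated 30 min with a dose range of test compound, then stimulated with 10% FBS for 24 h. Proliferation was read as BrdU (10 μM) incorporation by immunoassay. N=6 biological replicates; mean ± st dev; P < 0.05 marked.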

[9] = test system: vascular smooth muscle cells; assay: Cytotoxicity on visual microscopic inspection; type: cell-based; conditions: 10% FBS + compound (10 μM), light microscopy; Figure 3E
Summary of the method: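 Rat aortic vascular smooth muscle cells were imaged by light microscopy at 20× magnification. Conditions were untreated control, 10% FBS, and 10% FBS plus test compound at 10 μM. Cytotoxicity was judged by visual inspection.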

[10] = test system: vascular smooth muscle cells; assay: Cell viability / cytotoxic response, Promega MultiTox-Fluor Assay; type: cell-based; conditions: 0.001 μM – 100 μM, Figure 3F
Summary of the method: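 Rat aortic vascular smooth muscle cells, cultured in vitro. Test compound applied at 0.001–100 μM, with 20 μM cyclosporine A as comparator. Cytotoxicity read with the MultiTox-Fluor fluorescence kit. N=3 biological replicates; mean ± st dev; P < 0.05 marked.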

[11] = target: diacylglycerol kinase type γ (Homo sapiens, UniProt P49619); assay: Specificity test at recombinant diacylglycerol kinase type γ; type: biochemical; conditions: at concentrations up to 100 μM
[12] = target: T2, diacylglycerol kinase type δ1 (Homo sapiens, UniProt Q16760); assay: Specificity test at recombinant diacylglycerol kinase type δ1; type: biochemical; conditions: at concentrations up to 100 μM
T2 sequence (Q16760 1-1170 isoform Q16760-2): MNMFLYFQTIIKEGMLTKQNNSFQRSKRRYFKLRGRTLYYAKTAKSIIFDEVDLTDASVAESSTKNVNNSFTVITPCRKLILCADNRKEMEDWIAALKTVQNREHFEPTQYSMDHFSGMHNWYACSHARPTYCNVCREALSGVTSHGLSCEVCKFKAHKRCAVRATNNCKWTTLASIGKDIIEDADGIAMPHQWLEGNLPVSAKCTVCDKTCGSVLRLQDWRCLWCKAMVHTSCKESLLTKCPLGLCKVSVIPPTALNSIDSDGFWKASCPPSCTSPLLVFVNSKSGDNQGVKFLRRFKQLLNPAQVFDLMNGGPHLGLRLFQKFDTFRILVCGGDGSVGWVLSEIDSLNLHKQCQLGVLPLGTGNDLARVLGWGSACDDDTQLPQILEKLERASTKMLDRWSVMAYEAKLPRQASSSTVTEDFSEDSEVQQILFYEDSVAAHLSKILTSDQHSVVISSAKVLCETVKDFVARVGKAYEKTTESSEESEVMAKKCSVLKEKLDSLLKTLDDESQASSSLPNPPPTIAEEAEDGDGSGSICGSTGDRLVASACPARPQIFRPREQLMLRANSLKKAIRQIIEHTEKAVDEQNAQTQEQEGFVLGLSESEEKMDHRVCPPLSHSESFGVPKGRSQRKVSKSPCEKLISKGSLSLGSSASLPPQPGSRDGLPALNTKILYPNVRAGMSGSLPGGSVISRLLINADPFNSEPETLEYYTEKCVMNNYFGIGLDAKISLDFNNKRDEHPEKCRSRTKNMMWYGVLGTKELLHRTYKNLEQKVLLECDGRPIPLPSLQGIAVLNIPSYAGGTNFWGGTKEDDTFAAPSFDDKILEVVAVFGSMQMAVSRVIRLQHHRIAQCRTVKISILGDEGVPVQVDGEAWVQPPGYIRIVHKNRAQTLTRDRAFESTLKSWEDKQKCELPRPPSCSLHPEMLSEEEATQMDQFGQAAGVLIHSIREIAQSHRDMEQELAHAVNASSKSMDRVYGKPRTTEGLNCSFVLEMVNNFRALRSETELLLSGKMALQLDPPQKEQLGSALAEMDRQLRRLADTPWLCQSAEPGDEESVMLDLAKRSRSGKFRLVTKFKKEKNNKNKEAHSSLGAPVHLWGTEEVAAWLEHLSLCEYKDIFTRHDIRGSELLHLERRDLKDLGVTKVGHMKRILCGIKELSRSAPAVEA

[13] = target: diacylglycerol kinase type ζ (Homo sapiens, UniProt Q13574); assay: Specificity test at recombinant diacylglycerol kinase type ζ; type: biochemical; conditions: at concentrations up to 100 μM
[14] = target: PKCα (Homo sapiens, UniProt P17252); assay: Specificity test at PKCα; type: biochemical; conditions: at concentrations up to 10 μM
[15] = substrate: CCCCCCCCCCCCC/C=C/[C@@H](O)[C@@H](N)CO; assay: Sphingosine kinase assay, recombinant SphK2; type: biochemical, mouse; conditions: other: substrate D-erythro-sphingosine, absence of inhibitor
[16] = substrate: CCCCCCCCCCCCC/C=C/[C@@H](O)[C@@H](N)CO; assay: Sphingosine kinase assay, recombinant SphK1; type: biochemical, human; conditions: other: substrate D-erythro-sphingosine, absence of inhibitor

diacylglycerol kinase type ζ, sequence (Q13574 whole entry): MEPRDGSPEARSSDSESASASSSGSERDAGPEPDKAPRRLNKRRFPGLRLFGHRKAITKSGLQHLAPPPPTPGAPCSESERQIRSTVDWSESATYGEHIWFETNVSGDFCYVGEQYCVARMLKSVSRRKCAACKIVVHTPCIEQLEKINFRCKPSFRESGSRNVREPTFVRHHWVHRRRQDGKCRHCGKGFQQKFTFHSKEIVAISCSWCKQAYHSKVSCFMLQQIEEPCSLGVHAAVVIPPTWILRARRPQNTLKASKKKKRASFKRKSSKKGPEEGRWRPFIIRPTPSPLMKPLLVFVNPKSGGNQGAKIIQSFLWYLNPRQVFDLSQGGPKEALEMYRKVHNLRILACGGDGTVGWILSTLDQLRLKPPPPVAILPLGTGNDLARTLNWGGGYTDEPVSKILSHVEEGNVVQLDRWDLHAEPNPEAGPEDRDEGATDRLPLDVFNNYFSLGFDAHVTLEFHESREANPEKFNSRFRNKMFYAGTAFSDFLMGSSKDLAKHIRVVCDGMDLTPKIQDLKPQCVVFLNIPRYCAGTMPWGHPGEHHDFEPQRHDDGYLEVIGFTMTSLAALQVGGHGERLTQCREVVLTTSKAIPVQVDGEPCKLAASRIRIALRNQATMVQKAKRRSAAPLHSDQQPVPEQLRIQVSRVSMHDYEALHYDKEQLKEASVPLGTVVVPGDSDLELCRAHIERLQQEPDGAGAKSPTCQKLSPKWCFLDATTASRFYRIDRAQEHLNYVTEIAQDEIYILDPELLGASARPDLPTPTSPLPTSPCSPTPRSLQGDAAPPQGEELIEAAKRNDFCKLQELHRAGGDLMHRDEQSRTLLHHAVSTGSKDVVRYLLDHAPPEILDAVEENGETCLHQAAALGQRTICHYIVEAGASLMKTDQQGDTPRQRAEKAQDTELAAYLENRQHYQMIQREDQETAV
diacylglycerol kinase type γ, sequence (P49619 whole entry): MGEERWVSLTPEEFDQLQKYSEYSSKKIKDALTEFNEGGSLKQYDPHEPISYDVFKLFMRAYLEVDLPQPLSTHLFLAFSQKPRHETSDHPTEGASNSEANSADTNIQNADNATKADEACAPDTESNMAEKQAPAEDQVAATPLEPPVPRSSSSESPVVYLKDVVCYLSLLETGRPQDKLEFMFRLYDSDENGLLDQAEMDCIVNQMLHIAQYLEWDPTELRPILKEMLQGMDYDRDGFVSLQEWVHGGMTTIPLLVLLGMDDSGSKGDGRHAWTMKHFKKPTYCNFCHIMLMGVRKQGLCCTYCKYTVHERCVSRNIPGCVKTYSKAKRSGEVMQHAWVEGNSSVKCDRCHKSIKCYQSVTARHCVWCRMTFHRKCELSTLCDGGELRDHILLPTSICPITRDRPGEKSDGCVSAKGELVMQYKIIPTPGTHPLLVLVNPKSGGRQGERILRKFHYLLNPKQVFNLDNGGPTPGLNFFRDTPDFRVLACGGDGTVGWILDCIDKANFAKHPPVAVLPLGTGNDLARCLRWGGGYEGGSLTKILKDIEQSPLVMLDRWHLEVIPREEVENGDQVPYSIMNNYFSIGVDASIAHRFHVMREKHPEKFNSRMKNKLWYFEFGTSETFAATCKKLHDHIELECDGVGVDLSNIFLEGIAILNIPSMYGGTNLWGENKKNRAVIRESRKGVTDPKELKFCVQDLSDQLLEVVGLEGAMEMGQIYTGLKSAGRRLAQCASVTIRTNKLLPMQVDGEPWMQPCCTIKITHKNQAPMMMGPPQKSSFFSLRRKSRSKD

Molecule: CCCCCCCCCCCCC/C=C/[C@@H](O)[C@H](N)CO [D-(+)-threo-sphingosine]
Inhibition of the SphKs [1]: weak inhibitor

Molecule: Cn1cc(NC(=O)c2cc(NC(=O)c3cc(NC=O)cn3C)cn2C)cc1C(=O)NCCC(=N)N [Distamycin A]
pKa [2]: 11.6

Molecule: CCCCCCCCCCCCC/C=C/[C@@H](O)[C@@H](N)CO [Sphingosine, D-erythro-sphingosine]
Km [3]: ~10 µM
Km [4]: ~5 µM

Molecule: CCCCCCCCc1ccc(C(=O)N[C@@H](C)C(=N)N)cc1.Cl [compound 9, (S)-N-(1-amino-1-iminopropan-2-yl)-4-octylbenzamide hydrochloride]
Ki [5]: 55 µM
Ki [6]: 20 µM
Serum-induced changes in S1P intracellular concentration [7]: blocked
Blocked serum-induced smooth muscle cell proliferation [8]: blocked
Cytotoxicity on visual microscopic inspection [9]: not cytotoxic
Cytotoxicity/death in cell viability assay [10]: did not induce cytotoxicity/death

Inhibition of SphK1 [5]: no inhibition
Inhibition of SphK2 [6]: no inhibition
Molecule: CCCCCCCCc1ccc(C(=O)N[C@@H](C)C(=O)O)cc1 [compound 12, (S)-2-(4-octylbenzamido)propanoic acid]

Inhibition of SphK1 [5]: no inhibition
Inhibition of SphK2 [6]: no inhibition
Molecule: CCCCCCCCc1ccc(C(=O)N[C@@H](C)C(N)=O)cc1 [compound 13, (S)-N-(1-amino-1-oxopropan-2-yl)-4-octylbenzamide]

Inhibition of diacylglycerol kinase type γ [11]: no inhibition
Inhibition of diacylglycerol kinase type δ1 [12]: no inhibition
Inhibition of diacylglycerol kinase type ζ [13]: no inhibition
Inhibition of PKCα [14]: no inhibition
Molecule: CCCCCCCCCCCCc1ccc(C(=O)NC2(C(=N)N)CC2)cc1.Cl [compound 23, N-(1-carbamimidoylcyclopropyl)-4-dodecylbenzamide hydrochloride]

Ki [6]: 6 µM
Inhibition of diacylglycerol kinase type γ [11]: no inhibition
Inhibition of diacylglycerol kinase type δ1 [12]: no inhibition
Inhibition of diacylglycerol kinase type ζ [13]: no inhibition
Inhibition of PKCα [14]: no inhibition
Molecule: CCCCCCCCCCCCc1ccc(NC(=O)C2(C(=N)N)CC2)cc1.Cl [compound 28, 1-carbamimidoyl-N-(4-dodecylphenyl)cyclopropanecarboxamide hydrochloride]

B1: mouse SphK2 (Mus musculus) (protein)
chain: T1 sequence (Q9JIA7 1-617)
Km [15]: 5 µM

B2: Human SphK1 (Homo sapiens) (protein)
chain: MDPAGGPRGVLPRPCRVLVLLNPRGGKGKALQLFRSHVQPLLAEAEISFTLMLTERRNHARELVRSEELGRWDALVVMSGDGLMHEVVNGLMERPDWETAIQKPLCSLPAGSGNALAASLNHYAGYEQVTNEDLLTNCTLLLCRRLLSPMNLLSLHTASGLRLFSVLSLAWGFIADVDLESEKYRRLGEMRFTLGTFLRLAALRTYRGRLAYLPVGRVGSKTPASPVVVQQGPVDAHLVPLEEPVPSHWTVVPDEDFVLVLALLHSHLGSEMFAAPMGRCAAGVMHLFYVRAGVSRAMLLRLFLAMEKGRHMEYECPYLVYVPVVAFRLEPKDGKGVFAVDGELMVSEAVQGQVHPNYFWMVSGCVEPPPSWKPQQMPPPEEPL
Km [16]: 10 µM
